In ChEMBL document CHEMBL1138784, “Rational design, synthesis, and biological evaluation of bis(pyrimido[5,6,1-de]acridines) and bis(pyrazolo[3,4,5-kl]acridine-5-carboxamides) as new anticancer agents” (J Med Chem, 2004):

How the values were obtained:
[1] = Cytotoxicity against human H460M cancer cell line was determined after 144 hr; format: functional, cell-based; conditions: Cancer cell lines
How it was run: (§1)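 MTT colorimetric assay. Cells seeded by growth characteristics and preincubated 24 h, then exposed to drug for 1 h or 144 h at 37 °C, 5% CO2. H460M, MKN45 and PC-3 were grown in RPMI 1640 with 10% FCS. HCT116 was grown in D-MEM with 10% FBS and 2 mM glutamine.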

MKN-45 = assay: Cytotoxicity against human MKN45 cancer cell line was determined after 144 hr; format: functional, cell-based; conditions: MKN-45, 144 h; how it was run: as §1
LoVo [2] = assay: Ratio of IC50 against sensitive LoVo cell line and that of doxorubicin resistance LoVo cell line was determined after 1 hr exposure; format: functional, Homo sapiens
LoVo [3] = assay: Cytotoxicity against doxorubicin resistant LoVo cell line was determined against 144 hrs; format: functional, cell-based; conditions: Homo sapiens
How it was run: (§2)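 MTT assay on doxorubicin-sensitive LoVo and resistant LoVo/Dx cells, 24 h preincubation, then 1 h or 144 h drug exposure at 37 °C, 5% CO2. IC50 in nM. Resistance index is IC50 on LoVo/Dx divided by IC50 on LoVo.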

Nucleic Acid = assay: Binding site preference is determined as the ratio of Poly (dA-dT)2 to Poly (dG-dC)2; format: nucleic-acid assay
How it was run: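 Ethidium displacement fluorometry at pH 7.0 (10 mM Na2HPO4, 10 mM NaH2PO4, 1 mM EDTA) with 1.26 μM ethidium bromide and 1 μM [poly(dA-dT)]2 or [poly(dG-dC)]2, 20 °C. Ex 546 nm, em 595 nm, drug added serially from a DMSO stock. Preference taken from the [AT]/[GC] ratio of C50 values, counted significant only below 0.7 or above 1.3.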

SNB-19 [4] = assay: Percent growth of CNS SNB-19 cell line was determined at 10e-5 M concentration after 48 hr of exposing; format: functional, Homo sapiens
How it was run: (§3)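 NCI sulforhodamine B screen. Cells seeded by growth rate, 24 h drug-free, then 48 h exposure to 10^-8, 10^-6 or 10^-5 M. Protein-stain optical density expressed as percent growth relative to untreated control (100%); negative values indicate cell kill.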

HCT-116 = assay: Cytotoxicity against human HCT116 cancer cell line was determined after 144 hr; format: functional, cell-based; conditions: HCT-116, 144 h; how it was run: as §1
DU-145 [5] = assay: Percent growth of prostate DU-145 cell line was determined at 10e-6 M concentration after 48 hr of exposing; format: functional, Homo sapiens
DU-145 [6] = assay: Percent growth of prostate DU-145 cell line was determined at 10e-8 M concentration after 48 h of exposing; format: functional, Homo sapiens
[7] = Percent growth of melanoma LOX IMV1 cell line was determined at 10e-5 M concentration after 48 hr of exposing; format: functional, Homo sapiens; how it was run: as §3
[8] = Percent growth of melanoma LOX IMV1 cell line was determined at 10e-6 M concentration after 48 hr of exposing; format: functional, Homo sapiens; how it was run: as §3
[9] = Percent growth of melanoma LOX IMV1 cell line was determined at 10e-8 M concentration after 48 hr of exposing; format: functional, Homo sapiens; how it was run: as §3
PC-3 = assay: Cytotoxicity against human PC3 cancer cell line was determined after 144 hr; format: functional, cell-based; conditions: PC-3, 144 h; how it was run: as §1
[10] = Cytotoxicity against doxorubicin resistant LoVo cell line was determined against 1 hour; format: cell-based; conditions: Homo sapiens; how it was run: as §2
LoVo [11] = assay: Cytotoxicity against human LoVo cancer cell line was determined after 144 hr; format: functional, cell-based; how it was run: as §2
SNB-19 [12] = assay: Percent growth of CNS SNB-19 cell line was determined at 10e-6 M concentration after 48 hr of exposing; format: functional, Homo sapiens; how it was run: as §3
SNB-19 [13] = assay: Percent growth of CNS SNB-19 cell line was determined at 10e-8 M concentration after 48 hr of exposing; format: functional, Homo sapiens; how it was run: as §3
786-0 [14] = assay: Percent growth of renal 786-O cell line was determined at 10e-5 M concentration after 48 hr of exposing; format: functional, Homo sapiens; how it was run: as §3
786-0 [15] = assay: Percent growth of renal 786-O cell line was determined at 10e-6 M concentration after 48 h of exposing; format: functional, Homo sapiens; how it was run: as §3
786-0 [16] = assay: Percent growth of renal 786-O cell line was determined at 10e-8 M concentration after 48 h of exposing; format: functional, Homo sapiens; how it was run: as §3
MCF7 [17] = assay: Percent growth of breast MCF-7 cell line was determined at 10e-6 M concentration after 48 h of exposing; format: functional, Homo sapiens
MCF7 [18] = assay: Percent growth of breast MCF-7 cell line was determined at 10e-8 M concentration after 48 hr of exposing; format: functional, Homo sapiens
SW-620 [19] = assay: Percent growth of colon SW-620 cell line was determined at 10e-5 M concentration after 48 hr of exposing; format: functional, Homo sapiens; how it was run: as §3
SW-620 [20] = assay: Percent growth of colon SW-620 cell line was determined at 10e-6 M concentration after 48 hr of exposing; format: functional, Homo sapiens; how it was run: as §3
SW-620 [21] = assay: Percent growth of colon SW-620 cell line was determined at 10e-8 M concentration after 48 hr of exposing; format: functional, Homo sapiens; how it was run: as §3
NCI-H460 [22] = assay: Percent growth of lung NCI-H460 cell line was determined at 10e-5 M concentration after 48 hr of exposing; format: functional, Homo sapiens; how it was run: as §3
NCI-H460 [23] = assay: Percent growth of lung NCI-H460 cell line was determined at 10e-6 M concentration after 48 hr of exposing; format: functional, Homo sapiens; how it was run: as §3
NCI-H460 [24] = assay: Percent growth of lung NCI-H460 cell line was determined at 10e-8 M concentration after 48 hr of exposing; format: functional, Homo sapiens; how it was run: as §3
MOLT-4 [25] = assay: Percent growth of leukemia MOLT-4 cell line was determined at 10e-5 M concentration after 48 hr of exposing; format: functional, Homo sapiens; how it was run: as §3
MOLT-4 [26] = assay: Percent growth of leukemia MOLT-4 cell line was determined at 10e-6 M concentration after 48 h of exposing; format: functional, Homo sapiens; how it was run: as §3
MOLT-4 [27] = assay: Percent growth of leukemia MOLT-4 cell line was determined at 10e-8 M concentration after 48 hr of exposing; format: functional, Homo sapiens; how it was run: as §3
OVCAR-4 [28] = assay: Percent growth of ovarian OVCAR-4 cell line was determined at 10e-5 M concentration after 48 hr of exposing; format: functional, Homo sapiens; how it was run: as §3
OVCAR-4 [29] = assay: Percent growth of ovarian OVCAR-4 cell line was determined at 10e-6 M concentration after 48 hr of exposing; format: functional, Homo sapiens; how it was run: as §3
OVCAR-4 [30] = assay: Percent growth of ovarian OVCAR-4 cell line was determined at 10e-8 M concentration after 48 hr of exposing; format: functional, Homo sapiens; how it was run: as §3
DU-145 [31] = assay: Percent growth of prostate DU-145 cell line was determined at 10e-5 M concentration after 48 hr of exposing; format: functional, Homo sapiens
[32] = Cytotoxicity against human LoVo cancer cell line was determined after 1 hr; format: cell-based; how it was run: as §2
[33] = Cytotoxicity against human H460M cancer cell line was determined after 1 hr; format: cell-based; conditions: Cancer cell lines; how it was run: as §1
[34] = Cytotoxicity against human MKN45 cancer cell line was determined after 1 hr; format: cell-based; conditions: Cancer cell lines; how it was run: as §1
[35] = Cytotoxicity against human HCT116 cancer cell line was determined after 1 hr; format: cell-based; conditions: HCT-116, 1 h; how it was run: as §1
HT-29 = assay: Cytotoxicity is determined as the concentration required to inhibit the growth of human colon adenocarcinoma (HT-29) cell line; format: functional, cell-based
MCF7 [36] = assay: Percent growth of breast MCF-7 cell line was determined at 10e-5 M concentration after 48 hr of exposing; format: functional, Homo sapiens
[37] = Cytotoxicity against human PC3 cancer cell line was determined after 1 hr; format: cell-based; conditions: Cancer cell lines; how it was run: as §1

COc1ccc2c(c1)-c1nn(CCN(C)C)c3ccc(C(=O)NCCCN(C)CCCNC(=O)c4ccc5c6c(c7cc(OC)ccc7nc46)NN5CCN(C)C)c(c13)N2 gave an IC50 [1] of 4.3 nM, an IC50 (MKN-45) of 13 nM and a Resistance index (LoVo [2]) of 58. The IC50 (LoVo [3]) was 290 nM, the Binding site preference (Nucleic Acid) was 5.5 and the Growth (SNB-19 [4]) was -37%. For the same molecule, the IC50 (HCT-116) was 43 nM, the Growth (DU-145 [5]) was -8% and the Growth (DU-145 [6]) was 70%. The Growth [7] was -80%, the Growth [8] was 3% and the Growth [9] was 46%. For the same molecule, the IC50 (PC-3) was 39 nM, the IC50 [10] was 3100 nM and the IC50 (LoVo [11]) was 5.1 nM. For the same molecule, the Growth (SNB-19 [12]) was 0%, the Growth (SNB-19 [13]) was 47% and the Growth (786-0 [14]) was -33%. For the same molecule, the Growth (786-0 [15]) was 11%, the Growth (786-0 [16]) was 53% and the Growth (MCF7 [17]) was 7%. For the same molecule, the Growth (MCF7 [18]) was 66%, the Growth (SW-620 [19]) was -39% and the Growth (SW-620 [20]) was 3%. The Growth (SW-620 [21]) was 44%, the Growth (NCI-H460 [22]) was -58% and the Growth (NCI-H460 [23]) was 3%. It also gave a Growth (NCI-H460 [24]) of 23%, a Growth (MOLT-4 [25]) of -28% and a Growth (MOLT-4 [26]) of -28%. It also gave a Growth (MOLT-4 [27]) of 19%, a Growth (OVCAR-4 [28]) of -54% and a Growth (OVCAR-4 [29]) of -5%. It also gave a Growth (OVCAR-4 [30]) of 71%, a Growth (DU-145 [31]) of -21% and an IC50 [32] of 53 nM. The IC50 [33] was 26 nM, the IC50 [34] was 51 nM and the IC50 [35] was 120 nM. For the same molecule, the IC50 (HT-29) was 3 nM, the Growth (MCF7 [36]) was -18% and the IC50 [37] was over 100 nM.
